In ChEMBL document CHEMBL1914430, “Synthesis of some new 1,3,5-trisubstituted pyrazolines bearing benzene sulfonamide as anticancer and anti-inflammatory agents” (Bioorg Med Chem Lett, 2011):

How the values were obtained:
Assay type in all cases: functional
786-0 = experiment: Anticancer activity against human 786-0 cells after 48 hrs; details: 786-0, 48 h
Procedure, shortened: (§1)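 NCI Drug Evaluation Branch 60-cell-line screen across leukemia, melanoma, lung, colon, CNS, ovarian, renal, prostate and breast panels. The incubation period is 48 h. Parameters are derived from dose–response data: GI50 is the concentration giving 50% decrease in net growth, TGI is total growth inhibition, and LC50 is net 50% loss of initial cells. Values beyond the tested range are reported as greater or less than the maximum or minimum concentration.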

A498 = experiment: Anticancer activity against human A498 cells after 48 hrs; details: A498, 48 h; procedure, shortened: as §1
NCI-H522 = experiment: Anticancer activity against human NCI-H522 cells after 48 hrs; details: NCI-H522, 48 h
Procedure, shortened: (§2)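 NCI 60-line panel protocol with a 48 h incubation. Per line: GI50 = concentration giving 50% decrease in net cell growth; TGI = total growth inhibition; LC50 = net 50% loss of initial cells. When the level was not reached or was exceeded, the value is given as greater or less than the highest or lowest concentration tested.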

HCT-116 = experiment: Anticancer activity against human HCT116 cells after 48 hrs; details: HCT-116, 48 h; procedure, shortened: as §1
UO-31 = experiment: Anticancer activity against human UO31 cells after 48 hrs; details: UO-31, 48 h
Procedure, shortened: (§3)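 NCI ~60 human tumour cell line panel with a 48 h incubation. GI50 is the concentration giving a 50% fall in net growth, TGI gives total growth inhibition, and LC50 gives a net 50% loss of initial cells. An effect not reached or exceeded is reported as greater or less than the highest or lowest concentration tested.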

SK-MEL-28 = experiment: Anticancer activity against human SK-MEL-28 cells after 48 hrs; details: SK-MEL-28, 48 h; procedure, shortened: as §2
OVCAR-8 = experiment: Anticancer activity against human OVCAR8 cells after 48 hrs; details: OVCAR-8, 48 h; procedure, shortened: as §2
U-251 = experiment: Anticancer activity against human U251 cells after 48 hrs; details: U-251, 48 h; procedure, shortened: as §3
Rattus norvegicus = experiment: Antiinflammatory activity in Wistar rat assessed as inhibition of carrageenan-induced hind paw edema at 20 mg/kg, po administered 30 mins before carrageenan challenge measured after 3 hrs by plethysmometer
Procedure, shortened: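 Wistar rats of either sex, 150–175 g, fasted 16 h, n = 6 per group. Compound given orally at 20 mg/kg as a suspension in 1% CMC in water (10 mL/kg); controls got vehicle only. After 30 min, 0.1 mL of 1% carrageenan in saline was injected subplantar into the left hind paw. Paw volume was measured by plethysmometer at 0, 3 and 5 h. Inhibition = (1 − Vt/Vc) × 100, reported as mean ± SEM.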

SK-OV-3 = experiment: Anticancer activity against human SKOV3 cells after 48 hrs; details: SK-OV-3, 48 h; procedure, shortened: as §2
MOLT-4 = experiment: Anticancer activity against human MOLT4 cells after 48 hrs; details: MOLT-4, 48 h; procedure, shortened: as §2
T47D = experiment: Anticancer activity against human T47D cells after 48 hrs; procedure, shortened: as §3
NCI-H226 = experiment: Anticancer activity against human NCI-H226 cells after 48 hrs; details: NCI-H226, 48 h; procedure, shortened: as §2
CAKI-1 = experiment: Anticancer activity against human Caki1 cells after 48 hrs; details: CAKI-1, 48 h; procedure, shortened: as §1
TK-10 = experiment: Anticancer activity against human TK10 cells after 48 hrs; details: TK-10, 48 h; procedure, shortened: as §3
SR = experiment: Anticancer activity against human SR cells after 48 hrs; procedure, shortened: as §2
PC-3 = experiment: Anticancer activity against human PC3 cells after 48 hrs; details: PC-3, 48 h; procedure, shortened: as §2
K562 = experiment: Anticancer activity against human K562 cells after 48 hrs; details: K562, 48 h; procedure, shortened: as §1
SF-295 = experiment: Anticancer activity against human SF295 cells after 48 hrs; details: SF-295, 48 h; procedure, shortened: as §2
COLO 205 = experiment: Anticancer activity against human COLO205 cells after 48 hrs; details: COLO 205, 48 h; procedure, shortened: as §1
LOX IMVI = experiment: Anticancer activity against human LOXIMVI cells after 48 hrs; procedure, shortened: as §1
MDA-MB-231 = experiment: Anticancer activity against human MDA-MB-231 cells after 48 hrs; details: MDA-MB-231, 48 h; procedure, shortened: as §1
NCI/ADR-RES = experiment: Anticancer activity against human NCI/ADR-RES cells after 48 hrs; procedure, shortened: as §2
HL-60(TB) = experiment: Anticancer activity against human HL-60(TB) cells after 48 hrs; details: HL-60, 48 h
Procedure, shortened: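 NCI 60-cell-line panel protocol: cells exposed to compound for 48 h. Initial one-dose screen at 10⁻⁵ M. GI50 = concentration giving 50% decrease in net cell growth. TGI = concentration giving total growth inhibition. LC50 = concentration giving net 50% loss of initial cells at the end of incubation. A value not reached or exceeded is reported as greater or less than the highest or lowest concentration tested.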

M14 = experiment: Anticancer activity against human M14 cells after 48 hrs; details: M14, 48 h; procedure, shortened: as §1
NCI-H322M = experiment: Anticancer activity against human NCI-H322M cells after 48 hrs; procedure, shortened: as §2
OVCAR-5 = experiment: Anticancer activity against human OVCAR5 cells after 48 hrs; details: OVCAR-5, 48 h; procedure, shortened: as §2
A549 = experiment: Anticancer activity against human A549 cells after 48 hrs; details: A549, 48 h; procedure, shortened: as §1
[1] = read-out: LC50 (the source's name)

Q: `COc1ccc(C2CC(c3cc(Cl)c(C)cc3O)=NN2c2ccc(S(N)(=O)=O)cc2)cc1OC` (stereo not drawn) was tested. Which GI50 (786-0) did it give?
A: 2.37 µM

Q: What about the TGI (786-0) of the same compound?
A: 5.04 µM

Q: And the CC50 (786-0; [1])?
A: > 100 µM

Q: And the GI50 (A498)?
A: 3.98 µM

Q: And the TGI (A498)?
A: 24.7 µM

Q: What about the CC50 (A498; [1]) of the same compound?
A: > 100 µM

Q: And the GI50 (NCI-H522)?
A: 2.95 µM

Q: What about the LC50 (concentration killing 50% of initial cells) (NCI-H522) of the same compound?
A: 69.3 µM

Q: And the TGI (NCI-H522)?
A: 9.61 µM

Q: And the GI50 (HCT-116)?
A: 1.72 µM

Q: And the TGI (HCT-116)?
A: 4.36 µM

Q: And the CC50 (HCT-116; [1])?
A: 12.4 µM

Q: And the GI50 (UO-31)?
A: 3.3 µM

Q: What about the CC50 (UO-31; [1]) of the same compound?
A: > 100 µM

Q: What about the GI50 (SK-MEL-28) of the same compound?
A: 4.29 µM

Q: And the TGI (SK-MEL-28)?
A: 17.7 µM

Q: And the CC50 (SK-MEL-28; [1])?
A: 62.7 µM

Q: What about the GI50 (OVCAR-8) of the same compound?
A: 3.39 µM

Q: What about the TGI (OVCAR-8) of the same compound?
A: 17.9 µM

Q: And the CC50 (OVCAR-8; [1])?
A: > 100 µM

Q: And the GI50 (U-251)?
A: 3.71 µM

Q: And the TGI (U-251)?
A: 14 µM

Q: What about the CC50 (U-251; [1]) of the same compound?
A: 48.2 µM

Q: And the inhibition in vivo at 20 mg/kg (Rattus norvegicus)?
A: 60.5%

Q: And the GI50 (SK-OV-3)?
A: 4.51 µM

Q: And the TGI (SK-OV-3)?
A: 38.3 µM

Q: And the CC50 (SK-OV-3; [1])?
A: > 100 µM

Q: What about the GI50 (MOLT-4) of the same compound?
A: 5.29 µM

Q: What about the LC50 (MOLT-4) of the same compound?
A: > 100 µM

Q: What about the TGI (MOLT-4) of the same compound?
A: > 100 µM

Q: And the GI50 (T47D)?
A: 3.1 µM

Q: And the TGI (T47D)?
A: 13.3 µM

Q: What about the CC50 (T47D; [1]) of the same compound?
A: > 100 µM

Q: What about the GI50 (NCI-H226) of the same compound?
A: 5.62 µM

Q: And the TGI (NCI-H226)?
A: 23.1 µM

Q: And the CC50 (NCI-H226; [1])?
A: 86.4 µM

Q: What about the GI50 (CAKI-1) of the same compound?
A: 2.78 µM

Q: What about the LC50 (concentration giving 50% net loss of initial cells) (CAKI-1) of the same compound?
A: > 100 µM

Q: And the GI50 (TK-10)?
A: 3.97 µM

Q: And the LC50 (TK-10)?
A: > 100 µM

Q: And the TGI (TK-10)?
A: 18.4 µM

Q: And the GI50 (SR)?
A: 2.82 µM

Q: And the LC50 (concentration killing 50% of initial cells) (SR)?
A: > 100 µM

Q: And the GI50 (PC-3)?
A: 2.61 µM

Q: What about the TGI (PC-3) of the same compound?
A: 13.7 µM

Q: And the CC50 (PC-3; [1])?
A: > 100 µM

Q: What about the GI50 (K562) of the same compound?
A: 3.18 µM

Q: And the LC50 (concentration killing 50% of initial cells) (K562)?
A: > 100 µM

Q: What about the GI50 (SF-295) of the same compound?
A: 2.7 µM

Q: What about the LC50 (concentration giving net 50% loss of initial cells) (SF-295) of the same compound?
A: 0.34 µM

Q: And the TGI (SF-295)?
A: 6.24 µM

Q: What about the GI50 (COLO 205) of the same compound?
A: 1.93 µM

Q: And the LC50 (concentration giving net 50% loss of initial cells) (COLO 205)?
A: 6.02 µM

Q: What about the TGI (COLO 205) of the same compound?
A: 3.41 µM

Q: And the GI50 (LOX IMVI)?
A: 3.35 µM

Q: What about the TGI (LOX IMVI) of the same compound?
A: 11 µM

Q: And the CC50 (LOX IMVI; [1])?
A: 37.4 µM

Q: What about the GI50 (MDA-MB-231) of the same compound?
A: 3.81 µM

Q: What about the TGI (MDA-MB-231) of the same compound?
A: 12.5 µM

Q: What about the CC50 (MDA-MB-231; [1]) of the same compound?
A: 40.4 µM

Q: What about the GI50 (NCI/ADR-RES) of the same compound?
A: 3.39 µM

Q: What about the TGI (NCI/ADR-RES) of the same compound?
A: 14.1 µM

Q: What about the CC50 (NCI/ADR-RES; [1]) of the same compound?
A: > 100 µM

Q: What about the GI50 (HL-60(TB)) of the same compound?
A: 3.42 µM

Q: And the LC50 (HL-60(TB))?
A: > 100 µM

Q: What about the TGI (HL-60(TB)) of the same compound?
A: 100 µM

Q: What about the GI50 (M14) of the same compound?
A: 2.61 µM

Q: And the TGI (M14)?
A: 7.26 µM

Q: And the CC50 (M14; [1])?
A: 38.3 µM

Q: What about the GI50 (NCI-H322M) of the same compound?
A: 4.45 µM

Q: What about the LC50 (net 50% loss of initial cells) (NCI-H322M) of the same compound?
A: > 100 µM

Q: What about the TGI (NCI-H322M) of the same compound?
A: 39.7 µM

Q: What about the GI50 (OVCAR-5) of the same compound?
A: 2.25 µM

Q: What about the LC50 (OVCAR-5) of the same compound?
A: 27.8 µM

Q: And the TGI (OVCAR-5)?
A: 6.36 µM

Q: What about the GI50 (A549) of the same compound?
A: 3.54 µM

Q: What about the LC50 (net 50% loss of initial cells) (A549) of the same compound?
A: > 100 µM

Q: What about the TGI (A549) of the same compound?
A: 19.7 µM
